Source: article PMC11638873 (Molecular Therapy, 2024)
Values joined by “and” are separate entries in the source; they are usually repeats but may differ in a detail not shown here. Identical values can stand only once.

Experiments:
[1] = Biodistribution study after single oral dose in wild-type C57BL/6 mice; assay type: in vivo, mouse; details: 60 mg/kg single oral dose
[2] = cited from earlier work
[3] = test system: CFTR (G542X nonsense mutation); assay type: in vivo, mouse; details: 60 mg/kg daily oral, 15 days
In short: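 G542X homozygous mice (n = 5, genotyped by allele-specific PCR) gavaged daily from P21 for 15 days; 3 WT and 3 mutant mice given water as vehicle. Lung RNA (20–25 mg tissue) for real-time RT-PCR. Lung protein (40 mg tissue, RIPA plus 1% protease inhibitors, Bradford) for western blot, normalized to tubulin and negative control. Triplicate per mouse; mean ± SEM; two-way ANOVA vs untreated mutant.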

[4] = test system: premature termination codons (PTCs) / natural termination codons (NTCs); details: cited from earlier work
[5] = test system: human liver microsomes (CYP, UGT); experiment: In vitro metabolism on human liver microsomes; assay type: in vitro ADME; details: for glucuronate metabolite detection after HLM incubation: with cofactors for UGT activity
In short: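 Test compound (1 mM) incubated at 37 °C with pooled HLMs from 50 donors of both sexes (20 mg protein/mL). Buffer was 100 mM potassium phosphate or 100 mM Tris-HCl, pH 7.4, each with 20 mM NADPH. Reactions stopped with acetonitrile at 0, 5, 30 and 60 min; supernatant analysed by HPLC-MS. % remaining vs 0 min; mean ± SEM; one-way ANOVA vs time 0.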

[6] = assay type: in vivo, mouse; details: 60 mg/kg daily oral
In short: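 Homozygous G542X mice were dosed orally once daily from P21 for 15 days. Controls were 3 WT and 3 mutant mice given water. Afterwards, isolated tissues from each group were stained with hematoxylin and eosin to check for tissue damage.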

Row | Compound | last detection in lungs [1] [h] | concentration in kidneys (individual mice) ([1]; 45 min, found in two mice) | concentration in pancreas ([1]; 45 min to 2 h) | average plasma concentration ([1]; 24 h) [g/mL] | tolerability in vivo [2] | lung CFTR mRNA expression (real-time RT-PCR) ([3]; CFTR G542X/G542X mice, vs untreated mutant) | CFTR detection in lung sections (IHC), apical membranes of pulmonary ducts ([3]; mouse M2) | specificity for PTCs [4] | metabolic stability in HLM compared to PTC124 ([5]; CYP, UGT and other liver microsome enzymes) | consumption after HLM incubation ([5]; after 60 min, CYP-DPBS condition) [%] | consumption after HLM incubation ([5]; after 60 min, CYP-Tris condition) [%] | consumption after HLM incubation ([5]; after 60 min, CYP/UGT-DPBS condition) [%] | consumption after HLM incubation ([5]; after 60 min, CYP/UGT-Tris condition) [%] | glucuronate metabolite detection after HLM incubation [5] | tissue damage after chronic administration (H&E staining) ([6]; 15 days) | tolerability of oral treatment for 2 weeks ([6]; CFTR G542X/G542X mice) | metabolic consumption after HLM incubation ([5]; after 60 min, HLM condition not specified) [%]
1 | CC(=O)Nc1noc(C)n1 [NV848, N-(5-methyl-1,2,4-oxadiazol-3-yl)acetamide] | 2 | 145 ng/g and 794 ng/g | stable concentrations from 45 min to 2 h | 0.06 | good tolerability in vivo | increase in CFTR mRNA expression | intensity similar to CFTR^WT | specificity for PTCs without interfering with NTCs | higher metabolic stability compared to PTC124 | 14.62 | 5.27 | 5.65 | 13.04 | no glucuronate metabolites were detected | no signs of tissue damage | well tolerated in mice and did not cause toxicity | –
2 | O=C(O)c1cccc(-c2noc(-c3ccccc3F)n2)c1 [PTC124, reference compound] | – | – | – | – | – | – | – | – | – | – | – | – | – | glucuronate derivative was the primary metabolite detected | – | – | 46.25
